Reference: ChEMBL document CHEMBL1152669, “New R/S-3,4-dihydro-2,2-dimethyl-2H-1-benzopyrans as K(ATP) channel openers: modulation of the 4-position” (Bioorg Med Chem, 2009)
Calls of active or inactive are those of the source. No cut-off for these calls is given here.

Legend:
Rattus norvegicus [1] = species: Rattus norvegicus; assay: Channel opening activity at KATP channel in Wistar rat pancreatic islets assessed as glucose-induced residual insulin secretion at 10 uM after 90 mins by radioimmunology
In short: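 Islets from adult fed rats, groups of 10, preincubated 30 min at 37 °C in bicarbonate salt medium with 2.8 mM glucose, 0.5% dialyzed albumin, O2/CO2 gassed. Then incubated 90 min at 37 °C with 16.7 mM glucose plus drug. Insulin by radioimmunoassay against rat insulin standard; expressed as % of drug-free 16.7 mM glucose control; mean ± SEM (n).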

Rattus norvegicus [2] = species: Rattus norvegicus; assay: Channel opening activity at KATP channel in Wistar rat pancreatic islets assessed as glucose-induced residual insulin secretion at 1 uM after 90 mins by radioimmunology
[3] = Channel opening activity at KATP channel in Wistar rat endothelium-denuded aortic ring assessed as relaxation of KCl-induced contraction; type: tissue-based; conditions: Aorta
In short: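 Thoracic aortic rings (3–4 mm, endothelium-free) from adult fed rats, 37 °C, O2/CO2 95/5 gassed; isometric tension. After 60 min equilibration, contracted with 30 mM KCl; once stable, drug added cumulatively to maximal relaxation or 300 µM. Relaxation as % of KCl contraction; EC50 (50% inhibition of plateau) from dose–response curves; mean ± SEM (n).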

Rattus norvegicus [4] = species: Rattus norvegicus; assay: Channel opening activity at KATP channel in Wistar rat pancreatic islets assessed as increase in rubidium outflow at 10 uM by scintillation counting
In short: (§1)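 Groups of 100 islets from adult fed rats loaded 60 min at 37 °C with 86Rb in bicarbonate medium with 16.7 mM glucose and 0.5% albumin, washed three times, then perifused at 1.0 mL/min. Effluent collected in 1-min fractions from min 31 to 90, counted by scintillation along with final islet content. Output as fractional outflow rate (% of islet content per min). Glibenclamide 10 µM used as KATP blocker.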

Rattus norvegicus [5] = species: Rattus norvegicus; assay: Channel opening activity at KATP channel in Wistar rat pancreatic islets assessed as increase in rubidium outflow at 10 uM by scintillation counting in presence of glibenclamide; in short: as §1

| Structure (SMILES) | Activity (Rattus norvegicus [1]) [%] | Activity (Rattus norvegicus [2]) [%] | EC50 [3] [nM] | Activity (Rattus norvegicus [4]) | Activity (Rattus norvegicus [5]) |
| --- | --- | --- | --- | --- | --- |
| CS/C(=N\c1cccc(C#N)c1)NC1CC(C)(C)Oc2ccc(Br)cc21 (stereo unspecified) | 37.7 | 93.7 | > 30000 |  |  |
| CS/C(=N\c1ccc(Cl)cc1)NC1CC(C)(C)Oc2ccc(Br)cc21 (stereo unspecified) | 40.8 | 89.4 | > 10000 |  |  |
| CC1(C)CC(NC(=S)Nc2ccc([N+](=O)[O-])cc2)c2cc(Cl)ccc2O1 (stereo unspecified) | 10.3 | 67.3 | > 10000 |  |  |
| CC1=Nc2ccc(Cl)cc2S(=O)(=O)N1 | 73.9 | 87.5 |  |  |  |
| CC1(C)CC(NC(=S)Nc2cccc([N+](=O)[O-])c2)c2cc(Br)ccc2O1 (stereo unspecified) | 13.5 | 64.3 | > 10000 |  |  |
| CC1(C)CC(NC(=S)Nc2ccc(C#N)cc2)c2cc(Cl)ccc2O1 (stereo unspecified) | 10.6 | 47.8 | > 10000 |  |  |
| CC1(C)CC(NC(=S)Nc2ccc(C#N)cc2)c2cc(Br)ccc2O1 (stereo unspecified) | 11.7 | 57.5 | > 10000 |  |  |
| CC1(C)CC(NC(=S)Nc2ccsc2)c2cc(Cl)ccc2O1 (stereo unspecified) | 51.9 |  | > 3000 |  |  |
| CC1(C)CC(NC(=S)Nc2ccsc2)c2cc(Br)ccc2O1 (stereo unspecified) | 44 |  | > 10000 |  |  |
| CC1(C)CC(NC(=S)Nc2ccc([N+](=O)[O-])cc2)c2cc(Br)ccc2O1 (stereo unspecified) | 13.5 | 61.3 | > 10000 | Active | inactive |
| CC1(C)CC(NC(=S)Nc2ccc(C#N)cc2)c2cc(F)ccc2O1 (stereo unspecified) | 12 | 64.7 | > 3000 |  |  |

Second part, the molecule after the results:

| Activity (Rattus norvegicus [1]) [%] | Activity (Rattus norvegicus [2]) [%] | EC50 [3] [nM] | Activity (Rattus norvegicus [4]) | Activity (Rattus norvegicus [5]) | Structure (SMILES) |
| --- | --- | --- | --- | --- | --- |
| 45.3 | 90.5 | 5200 |  |  | CC1(C)CC(N/C(=N/C#N)Nc2cccc(C#N)c2)c2cc(Br)ccc2O1 (stereo unspecified) |
| 11.5 | 76.1 | > 3000 |  |  | CC1(C)CC(NC(=S)Nc2cccc([N+](=O)[O-])c2)c2cc(F)ccc2O1 (stereo unspecified) |
| 16.1 | 80 | 2600 |  |  | CC1(C)CC(NC(=S)Nc2cccc(C#N)c2)c2cc(F)ccc2O1 (stereo unspecified) |
| 94.4 | 95.3 | 130 |  |  | CC1(C)Oc2ccc(C#N)cc2C(N2CCCC2=O)C1O (racemic) [CROMAKALIM] |
| 42.7 | 95.8 | 11400 |  |  | CC1(C)CC(N/C(=N/C#N)Nc2ccc(Cl)cc2)c2cc(Br)ccc2O1 (stereo unspecified) |
| 14.4 | 64.3 | > 3000 |  |  | CC1(C)CC(NC(=S)Nc2cccc([N+](=O)[O-])c2)c2cc(Cl)ccc2O1 (stereo unspecified) |
| 62.1 |  | 6600 |  |  | CC1(C)CC(NC(=S)Nc2cccnc2)c2cc(F)ccc2O1 (stereo unspecified) |
| 15.8 | 66.2 | 600 |  |  | CC1(C)CC(NC(=S)Nc2cccc(C#N)c2)c2cc(Cl)ccc2O1 (stereo unspecified) |
| 50.2 |  | 2800 |  |  | CC1(C)CC(NC(=S)Nc2cccnc2)c2cc(Cl)ccc2O1 (stereo unspecified) |
| 10.7 | 74.3 | > 3000 |  |  | CC1(C)CC(NC(=S)Nc2ccc([N+](=O)[O-])cc2)c2cc(F)ccc2O1 (stereo unspecified) |
|  |  | 350 |  |  | CC(N/C(=N\C#N)Nc1ccncc1)C(C)(C)C (racemic) [PINACIDIL ANHYDROUS] |
| 14.2 | 65.5 | 640 |  |  | CC1(C)CC(NC(=S)Nc2cccc(C#N)c2)c2cc(Br)ccc2O1 (stereo unspecified) |
| 44.3 |  | 3700 |  |  | CC1(C)CC(NC(=S)Nc2cccnc2)c2cc(Br)ccc2O1 (stereo unspecified) |
